# Experimental data as given in PMC6736640 (ACS chemical neuroscience, 2018).
# Target: Asyn fibrils (Homo sapiens, UniProt P37840)
# Assay: Radioligand competition binding on Asyn fibrils with [3H]1
# Outline: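 Recombinant human Asyn fibrils at 150 nM incubated with 2 nM [3H]1 and test compound (1–1000 nM) in 30 mM Tris-HCl pH 7.4 with 0.1% BSA for 2 h at 37 °C. Bound ligand separated by vacuum filtration through 1.0 μm glass fiber filters, washed three times with cold buffer, and counted by scintillation after overnight incubation. Triplicates. EC50 from sigmoidal fit; Ki = EC50/(1+[radioligand]/Kd).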
compound,measurement,value
"COc1ccc(/C=C/c2cc(-c3nccs3)on2)cc1 [compound 1, (E)-3-(4-methoxystyryl)-5-(thiazol-2-yl)isoxazole]",Kd,47 nM
